# Only some compounds are listed: those with a hit (about 4.3% of all), similar ones and a draw of the others.
# UBC13 inh = inhibitors of human UBC13 polyubiquitin chain formation; 330,000 tested, 0.47% active; inhibition, % at 20 µM; TR-FRET; in the data active means inhibition above about 45%, passing the limit was not always enough
# Target sequence (P61088 whole entry, looked up): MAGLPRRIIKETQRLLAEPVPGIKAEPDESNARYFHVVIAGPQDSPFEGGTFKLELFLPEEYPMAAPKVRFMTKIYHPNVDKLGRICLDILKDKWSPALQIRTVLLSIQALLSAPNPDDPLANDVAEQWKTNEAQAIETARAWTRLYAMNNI
# SUMO HTRF inh = blocks human SUMOylation mediated by UBC9; AID 2006; P63279; 290,000 tested, 0.36% active; HTRF SUMOylation assay, SAE1/SAE2 + UBC9, in vitro; inhibition, % at 35 µM; in the data active means inhibition above about 50%, passing the limit was not always enough
# Target sequence (P63279 whole entry, looked up): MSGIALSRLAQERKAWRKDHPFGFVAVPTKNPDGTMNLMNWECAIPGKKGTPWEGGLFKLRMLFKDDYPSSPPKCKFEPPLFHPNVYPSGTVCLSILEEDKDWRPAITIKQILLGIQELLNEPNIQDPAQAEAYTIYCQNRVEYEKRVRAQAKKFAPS
# RBBP9 inhibitor = human RBBP9 hydrolase inhibition; recombinant RBBP9, FP-Rh probe fluorescence polarization; inhibition, % at 7.94 µM; 220,000 tested, 0.2% active; AID 1515;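 active means inhibition above the campaign mean of all tested compounds plus 3 SD, cut at about 14% in these data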;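 further: plate controls were DMSO wells with RBBP9 for no effect and wells lacking RBBP9 protein for full effect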
# Target sequence (O75884 whole entry, looked up): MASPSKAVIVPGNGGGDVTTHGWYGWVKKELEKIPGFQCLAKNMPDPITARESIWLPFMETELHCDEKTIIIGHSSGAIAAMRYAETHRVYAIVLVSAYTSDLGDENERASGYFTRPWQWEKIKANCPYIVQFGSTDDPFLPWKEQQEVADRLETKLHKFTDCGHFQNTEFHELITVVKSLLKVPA
#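 Test system – recombinant human RBBP9 · Input – RBBP9 2.5 µM in dispensing solution, pre-mixing · Medium – Tris buffer pH 8.0, NaCl, Pluronic · Schedule – preincubation 30 min plus labeling 45 min at 25 °C · Measured by – fluorescence polarization · Measure – % inhibition · Controls – DMSO and no-protein wells · Replicates – one well per compound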
# Rin1 Abl inh = inhibitors of human Rin1-Abl protein interaction | P00519+Q13671 | 360,000 tested, 0.4% active | inhibition, % at 7.35 µM | TR-FRET Rin1/Abl binding, biochemical; in the data active means inhibition above about 5%, passing the limit was not always enough
# PREPL inh = inhibitors of human prolyl oligopeptidase-like enzyme PREPL; Q4J6C6; recombinant PREPL, fluorescence polarization activity-based probe; inhibition, % at 5.96 µM; 320,000 tested, 0.68% active; in the data active means inhibition above about 43%;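 further: 0% = enzyme with DMSO and 100% = wells lacking enzyme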
# ALR H2O2 inh = inhibitors of human sulfhydryl oxidase ALR | P55789 | purified ALR, DTT oxidation, H2O2 HRP-luminol luminescence | inhibition, % (test concentration not listed) | 290,000 tested, 3.8% active | AID 485317;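 active means mean replicate inhibition above about 79%, with every replicate also reaching it, limit read from the data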
# * marks the source's active call; other numbers are inactive results; . = no result shown.
SMILES,UBC13 inh,SUMO HTRF inh,RBBP9 inhibitor,Rin1 Abl inh,PREPL inh,ALR H2O2 inh
COc1cc(N/N=C(\C)c2ccc(N)cc2)nc(-c2ccccc2)n1,10.2,-7.0,-6.2,-0.7,3.9,97.8*
COc1ccc(-c2nc(SCC(=O)N(CC(C)C)c3c(N)n(Cc4ccccc4)c(=O)[nH]c3=O)n[nH]2)cc1,-5.1,.,.,4.0,9.1,-8.1
Cc1cc(=O)[nH]c(SCC(=O)Nc2ccc(F)cc2)c1C#N,-1.9,24.2,-5.0,2.3,-1.4,91.3*
O=C(/C=C/c1ccco1)NC(=S)Nc1cccc(C(=O)O)c1,-6.6,33.9,.,5.2,7.7,96.4*
CC1(C(=O)Nc2cccc3ccccc23)CCN1C(=O)C1(c2ccccc2)CCCC1 (centres undefined),.,.,.,3.9,.,.
Cc1cccc(NC(=S)N(CCN2CCOCC2)Cc2ccccc2F)c1,-8.6,-7.1,-8.7,-5.6,7.5,-2.3
CCn1c(-c2cc(Cl)ccc2OC)n[nH]c1=S,-5.8,-3.6,2.2,-3.3,-2.0,92.2*
Cc1ccc(NCCNc2ccc(C)cc2)cc1,2.9,-8.0,-7.0,-7.7,7.9,99.1*
O=C(O)c1ccccc1C(=O)Nc1ccc(-c2csc(-c3ccccc3)n2)cc1,.,-5.5,-4.1,-3.6,5.0,98.6*
O=C(CN1CCN(c2ccc(Cl)cc2)CC1)NCc1ccccc1,-10.6,-2.8,-4.9,1.6,-1.3,16.4
C=CCn1c(C(CCCC)CC(O)COCCC)n[nH]c1=S (centres undefined),2.7,-13.0,-4.2,1.5,-1.1,91.8*
O=C(NCCc1ccccc1Cl)c1cc(COc2ccc(F)cc2F)on1,-3.4,-6.7,.,-2.2,-7.2,-10.3
CN1C(=O)Cc2cc(S(=O)(=O)Nc3ccc(N4CCOCC4)cc3)ccc21,-1.4,-4.4,.,1.3,13.1,39.0
O=C(c1cn2ccccc2n1)N1CCCC(Nc2ccc(F)c(F)c2)C1 (centres undefined),2.8,17.3,.,3.6,26.4,1.8
CC(C)NC(=O)c1csc(COCCO)n1,.,.,.,-1.3,.,.
CCN1C(=O)N(C)[C@@H](c2ccccc2)C(C(C)=O)=C1C,-12.5,.,.,-0.2,14.6,-1.5
COc1ccc(C(C2C(=O)CC(C)(C)CC2=O)C2C(=O)CC(C)(C)CC2=O)cc1COCC(F)(F)F,-7.7,16.1,-4.8,2.2,-0.2,98.6*
COc1ccc(OCC(=O)Nc2ccc(N3CCN(C(=O)c4ccco4)CC3)cc2)cc1,1.0,4.9,-4.6,4.9,25.6,1.7
Clc1ccc(-c2nc3cnccn3c2Nc2ccc3c(c2)OCO3)cc1,12.0,2.4,-1.7,0.9,25.3,97.6*
CC(=O)Nc1ccc(C(=O)NNS(=O)(=O)c2ccc(C)cc2)cc1,-3.4,12.0,5.9,1.8,7.1,54.3
CCOc1cc(/C=C/c2ccc3cccc([N+](=O)[O-])c3n2)ccc1O,-5.7,-12.2,-10.8,0.0,1.8,93.6*
CCOC(=O)C1=CCN(S(=O)(=O)c2ccc(Cl)cc2)C1c1cccc(C)c1 (centres undefined),.,.,.,1.4,.,.
COc1ccc(C/C(C)=N/NC(=S)Nc2ccc(Cl)cc2)cc1,6.1,-4.1,-8.2,0.0,23.8,.
CC(C)c1ccc(NC(=O)CN(C)C2=NS(=O)(=O)c3ccccc32)cc1,.,.,.,1.6,.,.
c1ccc(SCCN2CCN(c3ccccc3)CC2)cc1,2.5,0.9,.,-0.8,14.1,98.4*
SMILES,UBC13 inh,SUMO HTRF inh,RBBP9 inhibitor,Rin1 Abl inh,PREPL inh,ALR H2O2 inh
O=C(Nc1nnc(S(=O)(=O)N2CCOCC2)s1)c1ccccc1,-9.7,2.1,.,-1.8,20.3,98.6*
COc1ccc(N2CCN(CCNC(=O)CCC(=O)NNc3nc4ccccc4c4nc(C)nn34)CC2)cc1,4.1,-1.6,.,2.5,33.2,95.8*
COC1(OC)C=CC(=O)C=C1NC(=O)c1ccccc1OC(C)=O,-6.2,.,.,0.6,10.4,-1.9
COC(=O)CCC(=O)OC1(C)C(=O)C2=CN(Cc3ccc(OC)cc3)C(c3ccc(OC)cc3)=CC2=C(Br)C1=O (centres undefined),-85.4,.,.,-0.4,22.1,-10.3
CCOC(=O)c1sc(-c2ccccc2)cc1NC(=O)Nc1ccc([N+](=O)[O-])cc1,7.9,7.7,4.1,-1.3,-0.2,98.6*
Cn1c(=O)cc(SCC(=O)N2CCN(Cc3ccc4c(c3)OCO4)CC2)c2ccccc21,38.3,-16.8,-3.3,-39.5,-3.8,-19.2
O=C(NC(Cc1ccccc1)C(=O)O)/C(=C/c1ccc([N+](=O)[O-])cc1)NC(=O)c1ccccc1 (centres undefined),-9.5,26.5,.,-5.1,4.6,96.2*
COc1ccc(-c2nc(CS(=O)CC(=O)NC3CCC(C)CC3)c(C)o2)cc1OC (centres undefined),-12.9,12.9,.,5.3,5.1,99.5*
CC1=C(C(=O)Nc2ccc(C(=O)NC(C)c3ccccc3)cc2)SCCO1 (centres undefined),2.1,7.1,.,-0.5,3.9,0.0
CCOC(=O)c1nnn2c1nc(SCC(C)=O)c1ccccc12,6.3,11.9,1.1,-1.3,-1.2,87.8*
O=C(O)c1ccc(CSc2nc3ccccc3o2)cc1,-3.4,25.4,-4.3,2.7,9.9,97.0*
CC(=O)N1CCCC(C)(C(=O)Nc2ccc3oc(C)nc3c2)C1 (centres undefined),.,.,.,-2.2,.,.
Cc1ccc(NC2CCCN(C(=O)c3cn4cccc(C)c4n3)C2)cc1C (centres undefined),4.5,-2.1,.,-2.0,.,98.8*
COc1cccc(OC)c1C(=O)NC(=S)NNC(=O)[C@H]1C[C@@H]1c1ccccc1,10.7,-72.7,-2.9,3.4,8.0,33.0
COc1cc2c(cc1OC)CN(CC(=O)Nc1ccc(Cl)c(S(=O)(=O)N(C)C)c1)CC2,0.7,3.2,-2.5,2.7,13.0,-3.6
COc1cc2c(cc1OC)C(C)N(C(=O)c1cc3c(=O)oc4ccc(C)cc4c3s1)CC2 (centres undefined),46.7*,10.6,-11.2,0.1,-0.8,-9.5
COc1cccc(/C=C/C(=O)OCC(=O)c2c(N)n(C)c(=O)n(C)c2=O)c1,1.1,.,.,0.5,9.2,4.0
Cn1c(-c2sccc2OCc2ccccc2)n[nH]c1=S,8.7,-21.3,-9.6,-1.0,-15.8,96.8*
COc1ccc(C(=O)CC(=O)C(=O)Nc2ccccc2Cl)cc1,.,15.1,.,1.8,1.3,-1.8
Cc1ccc(C2(C)NC(=O)N(CC(=O)NNC(=O)c3ccccc3)C2=O)cc1 (centres undefined),-7.1,.,.,-3.3,-4.0,.
N#Cc1cccc(S(=O)(=O)Nc2c(NC3CCCCC3)c3ccccc3oc2=O)c1,9.2,-0.8,.,0.6,-5.1,98.1*
Cc1ccc(S(=O)(=O)/N=C2/C=C(Sc3ncn[nH]3)C(=O)c3ccccc32)cc1,.,95.1*,0.6,17.0*,6.4,-28.2
CC[C@H](C)[C@@H]1NC(=O)c2cc([N+](=O)[O-])cc(F)c2NCCCC[C@@H](C(N)=O)NC(=O)[C@H](CC(N)=O)NC1=O,-5.9,-2.8,-11.9,-1.4,1.6,-7.8
COc1cc(/C=N/NC(=O)/C(=C/c2ccccc2)CCO)ccc1O,-19.7,-18.1,-4.7,-2.2,9.5,99.3*

# Assay outcomes as filed in PubChem.
